According to ChEMBL document CHEMBL3244139, “Antiarrhythmic activity of p-hydroxy-N-(2-diethylaminoethyl) benzamide (the p-hydroxy isostere of procainamide) in dogs and mice” (J Med Chem, 1977):

Key:
[1] = Antiarrhythmic activity in mongrel dog Purkinje fiber assessed as rate of phase 0 depolarization (dV/dt) at 20 ug/ml by Single Cell Potentials/electrophysiological technique (reference value: 478 +/- 67 V/s); type: functional, Canis lupus familiaris
[2] = Antiarrhythmic activity in mongrel dog Purkinje fiber assessed as action potential at 20 ug/ml (reference value: 128 +/- 3 mV) by Single Cell Potentials/electrophysiological technique; type: functional, Canis lupus familiaris
[3] = system: Canis familiaris; test: Antiarrhythmic activity in aconitine-induced mongrel dog arrhythmic model assessed as atrial rate measured at end of infusion at 59 +/- 25 mg/kg, iv; type: functional, Canis lupus familiaris, Heart
[4] = Antiarrhythmic activity in mongrel dog Purkinje fiber assessed as spontaneous intrinsic rate at 20 ug/ml by Single Cell Potentials/electrophysiological technique (reference value: 22 +/- 5 BPM); type: functional, Canis lupus familiaris
[5] = system: Canis familiaris; test: Antiarrhythmic activity in aconitine-induced mongrel dog arrhythmic model assessed as atrial rate at 59 +/- 25 mg/kg, iv after 16 +/- 10 mins from end of infusion; type: functional, Canis lupus familiaris, Heart
[6] = Therapeutic index, ratio of LD50 for ICR mouse assessed as acute mortality to ED50 for protection against chloroform-induced ventricular fibrillation in ICR mouse; type: organism-based, Cardiac ventricle; conditions: in vivo, read-out: Ratio LD50/ED50
In short: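 Male ICR mice, 28-35 days old, dosed ip. For ED50, 8 mice per dose went into a chloroform jar 10 min after dosing and were kept there until breathing stopped; mice with no intermittent or continuous ventricular fibrillation counted as protected. ED50 was derived by Litchfield-Wilcoxon. LD50 came from acute mortality in 10 mice per dose. Index reported as LD50/ED50.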

[7] = system: Plasma; test: Drug metabolism in mongrel dog assessed as p-hydroxy-N-(2-diethylaminoethyl)benzamide level in plasma; type: ADME, cell-free, Canis lupus familiaris
In short: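 Dog plasma sampled when infusion ended. Extracted with NaCl and internal standard and run on TLC (benzene/28% ammonia/acetone/dioxane 5:8:80:5). Quantified by reflectance densitometry, 260-nm illumination, as fluorescence quenching. Peak areas read against standard curves, linear over 0.1-0.8 µg per plate.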

[8] = system: Mus musculus; test: Antiarrhythmic activity in ip dosed ICR mouse assessed as protection against chloroform-induced ventricular fibrillation; type: functional; conditions: Heart
In short: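 Male ICR mice, 28-35 days, mean 25 g, given drug ip, then after 10 min exposed to chloroform in a jar until breathing stopped. Protection meant no intermittent or continuous ventricular fibrillation at any point. Eight mice per dosage interval.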

[9] = system: Canis familiaris; test: Antiarrhythmic activity in aconitine-induced mongrel dog arrhythmic model assessed as mean arterial blood pressure measured at end of infusion at 59 +/- 25 mg/kg, iv (reference value: 70 +/- 8 mmHg); type: functional, Canis lupus familiaris, Artery
[10] = Antiarrhythmic activity in mongrel dog Purkinje fiber assessed as 90% repolarization time at 20 ug/ml by Single Cell Potentials/electrophysiological technique (reference value: 302 +/- 12 ms); type: functional, Canis lupus familiaris
[11] = system: Canis familiaris; test: Antiarrhythmic activity in aconitine-induced mongrel dog arrhythmic model assessed as decrease in ventricular rate at 59 +/- 25 mg/kg, iv after 16 +/- 10 mins from end of infusion (reference value: 205 +/- 65 BPM); type: functional, Canis lupus familiaris, Heart
[12] = Antiarrhythmic activity in mongrel dog Purkinje fiber assessed as 50% repolarization time at 5 ug/ml by Single Cell Potentials/electrophysiological technique (reference value: 200 +/- 6 ms); type: functional, Canis lupus familiaris
[13] = Toxicity in ip dosed ICR mouse assessed as acute mortality; type: organism-based; conditions: in vivo
In short: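 Male ICR mice, 28-35 days old (av wt 26 g), in groups of ten per dose level, given drug ip. Deaths recorded at 10, 15, 30, 60, 120 and 210 min after injection to set acute mortality.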

[14] = Antiarrhythmic activity in mongrel dog Purkinje fiber assessed as spontaneous intrinsic rate at 5 ug/ml by Single Cell Potentials/electrophysiological technique (reference value: 19 +/- 4 BPM); type: functional, Canis lupus familiaris
[15] = Antiarrhythmic activity in mongrel dog Purkinje fiber assessed as maximum diastolic potential at 20 ug/ml (reference value: -93 +/- 2 mV) by Single Cell Potentials/electrophysiological technique; type: functional, Canis lupus familiaris
[16] = system: Plasma; test: Plasma concentration in mongrel dog at 59 +/- 25 mg/kg, iv; type: ADME, organism-based, Canis lupus familiaris; set-up: route intravenous; conditions: in vivo
In short: (§1)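 Plasma withdrawn from each aconitine-treated dog when iv infusion was discontinued; drug measured by TLC densitometry.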

[17] = Antiarrhythmic activity in mongrel dog Purkinje fiber assessed as action potential at 5 ug/ml (reference value: 127 +/- 2 mV) by Single Cell Potentials/electrophysiological technique; type: functional, Canis lupus familiaris
[18] = Antiarrhythmic activity in mongrel dog Purkinje fiber assessed as rate of phase 0 depolarization (dV/dt) at 5 ug/ml by Single Cell Potentials/electrophysiological technique (reference value: 439 +/- 47 V/s); type: functional, Canis lupus familiaris
[19] = Antiarrhythmic activity in mongrel dog Purkinje fiber assessed as 50% repolarization time at 20 ug/ml by Single Cell Potentials/electrophysiological technique (reference value: 236 +/- 9 ms); type: functional, Canis lupus familiaris
[20] = Antiarrhythmic activity in mongrel dog Purkinje fiber assessed as maximum diastolic potential at 5 ug/ml (reference value: -93 +/- 2 mV) by Single Cell Potentials/electrophysiological technique; type: functional, Canis lupus familiaris
[21] = Antiarrhythmic activity in mongrel dog Purkinje fiber assessed as 90% repolarization time at 5 ug/ml by Single Cell Potentials/electrophysiological technique (reference value: 282 +/- 8 ms); type: functional, Canis lupus familiaris
[22] = system: Canis familiaris; test: Antiarrhythmic activity in aconitine-induced mongrel dog arrhythmic model assessed as decrease in ventricular rate measured at end of infusion at 59 +/- 25 mg/kg, iv (reference value: 205 +/- 65 BPM); type: functional, Canis lupus familiaris, Heart
[23] = Antiarrhythmic activity in mongrel dog Purkinje fiber assessed as spontaneous intrinsic rate at 10 ug/ml by Single Cell Potentials/electrophysiological technique (reference value: 33 +/- 5 BPM); type: functional, Canis lupus familiaris
[24] = Antiarrhythmic activity in mongrel dog Purkinje fiber assessed as 90% repolarization time at 20 ug/ml by Single Cell Potentials/electrophysiological technique (reference value: 284 +/- 12 ms); type: functional, Canis lupus familiaris
[25] = Antiarrhythmic activity in mongrel dog Purkinje fiber assessed as 50% repolarization time at 20 ug/ml by Single Cell Potentials/electrophysiological technique (reference value: 223 +/- 11 ms); type: functional, Canis lupus familiaris
[26] = system: Canis familiaris; test: Antiarrhythmic activity in aconitine-induced mongrel dog arrhythmic model assessed as decrease in ventricular rate rate measured at end of infusion at 48 +/- 38 mg/kg, iv (reference value: 205 +/- 65 BPM); type: functional, Canis lupus familiaris, Heart
[27] = system: Canis familiaris; test: Antiarrhythmic activity in aconitine-induced mongrel dog arrhythmic model assessed as decrease in ventricular rate rate at 48 +/- 38 mg/kg, iv after 17 +/- 16 mins from end of infusion (reference value: 205 +/- 65 BPM); type: functional, Canis lupus familiaris, Heart
[28] = system: Canis familiaris; test: Antiarrhythmic activity in aconitine-induced mongrel dog arrhythmic model assessed as atrial rate at 48 +/- 38 mg/kg, iv after 17 +/- 16 mins from end of infusion; type: functional, Canis lupus familiaris, Heart
[29] = Antiarrhythmic activity in mongrel dog Purkinje fiber assessed as spontaneous intrinsic rate at 20 ug/ml by Single Cell Potentials/electrophysiological technique (reference value: 35 +/- 7 BPM); type: functional, Canis lupus familiaris
[30] = Antiarrhythmic activity in mongrel dog Purkinje fiber assessed as 50% repolarization time at 10 ug/ml by Single Cell Potentials/electrophysiological technique (reference value: 244 +/- 15 ms); type: functional, Canis lupus familiaris
[31] = Antiarrhythmic activity in mongrel dog Purkinje fiber assessed as 90% repolarization time at 10 ug/ml by Single Cell Potentials/electrophysiological technique (reference value: 274 +/- 30 ms); type: functional, Canis lupus familiaris
[32] = system: Canis familiaris; test: Antiarrhythmic activity in aconitine-induced mongrel dog arrhythmic model assessed as mean arterial blood pressure measured at end of infusion at 48 +/- 38 mg/kg, iv (reference value: 70 +/- 8 mmHg); type: functional, Canis lupus familiaris, Artery
[33] = system: Canis familiaris; test: Antiarrhythmic activity in aconitine-induced mongrel dog arrhythmic model assessed as atrial rate measured at end of infusion at 48 +/- 38 mg/kg, iv; type: functional, Canis lupus familiaris, Heart
[34] = Antiarrhythmic activity in mongrel dog Purkinje fiber assessed as rate of phase 0 depolarization (dV/dt) at 20 ug/ml by Single Cell Potentials/electrophysiological technique (reference value: 474 +/- 57 V/s); type: functional, Canis lupus familiaris
[35] = Antiarrhythmic activity in mongrel dog Purkinje fiber assessed as rate of phase 0 depolarization (dV/dt) at 10 ug/ml by Single Cell Potentials/electrophysiological technique (reference value: 491 +/- 40 V/s); type: functional, Canis lupus familiaris
[36] = system: Plasma; test: Plasma concentration in mongrel dog at 48 +/- 38 mg/kg, iv; type: ADME, organism-based, Canis lupus familiaris; set-up: route intravenous; conditions: in vivo; in short: as §1

CCN(CC)CCNC(=O)c1ccc(O)cc1.Cl
Activity [1]: 423 V/s
Activity [2]: 126 mV
Activity [3]: 210 bpm
Activity [4]: 16 bpm
Activity [5]: 278 bpm
selectivity ratio [6]: 2.1
Drug metabolism [7]: 97 µg/mL
ED50 [8]: 157 mg/kg
Activity [9]: 64 mmHg
Time [10]: 381 ms
Activity [11]: 160 bpm
Time [12]: 250 ms
LD50 [13]: 335 mg/kg
Activity [14]: 20 bpm
Activity [15]: -94 mV
Cp [16]: 137 µg/mL
Activity [17]: 127 mV
Activity [18]: 396 V/s
Time [19]: 280 ms
Activity [20]: -95 mV
Time [21]: 344 ms
Activity [22]: 197 bpm

CCN(CC)CCNC(=O)c1ccc(NC(C)=O)cc1.Cl [ACECAINIDE HYDROCHLORIDE]
ED50 [8]: 110 mg/kg

CCN(CC)CCNC(=O)c1ccc(N)cc1.Cl [PROCAINAMIDE HYDROCHLORIDE]
Activity [23]: 24 bpm
Time [24]: 316 ms
Time [25]: 239 ms
Activity [26]: 203 bpm
selectivity ratio [6]: 1.8
Activity [27]: 215 bpm
Activity [28]: 283 bpm
ED50 [8]: 137 mg/kg
Activity [29]: 23 bpm
Time [30]: 265 ms
Time [31]: 334 ms
Activity [32]: 68 mmHg
LD50 [13]: 255 mg/kg
Activity [33]: 225 bpm
Activity [34]: 411 V/s
Activity [35]: 421 V/s
Cp [36]: 118 µg/mL
